Measured values from different studies.
Compare with care: the assays were run in different laboratories.
Target: Myosin light chain kinase 2, skeletal/cardiac muscle (MYLK2, Homo sapiens, UniProt Q9H1R3)

With CCOC(=O)c1cc2cc(-c3cc(C(=O)NCc4ccc(C(=O)O)cc4)nn3C)ccc2[nH]1 the remaining binding was 89% (cell-free assay; competition with immobilised ligand; 0.1 µM).
The remaining binding of CC1CCCN1c1nccc(-c2cnn3ncccc23)n1 (centres unmarked) is reported as 100% (binding; 1 µM).
CN(C)CC#Cc1ccc(OCCCc2sc(N3CCc4cccc(C(=O)Nc5nc6ccccc6s5)c4C3)nc2C(=O)O)c(F)c1 has a remaining binding of 100% (cell-free assay; competition with immobilised ligand; 1 µM).
O=C(NCCCN1CCOCC1)c1ccc(Nc2ncc(Cl)c(-c3ccc(Cl)s3)n2)cc1 gave a remaining binding of 12% (binding; competition with immobilised ligand; 1 µM).
For C[C@@H](c1ccc(-n2cnc3c(N)ncnc32)cc1)N1CCc2nn(C)c(Cc3ccccc3)c2C1=O, the remaining binding was 85% (binding; competition with immobilised ligand; 0.1 µM).
The remaining binding of COc1cnc(Nc2cccc(S(N)(=O)=O)c2)nc1N1CCN(c2ccccc2)CC1 is reported as 100% (binding; competition with immobilised ligand; 1 µM).
The remaining binding of CCC(=O)N[C@@H]1CC[C@H](C(=O)N(C)c2ccc(-c3nc4ccccc4o3)cc2)C1 is reported as 79% (cell-free assay; competition with immobilised ligand; 1 µM).
For N[C@H]1CCN(c2nccc(-c3cnn4ncccc34)n2)C1, the remaining binding was 92% (binding; 1 µM).
The remaining binding of CS(=O)(=O)c1cc(C2(NC(=O)c3cncc4c3cnn4-c3ccc(F)cc3)CC2)ccn1 is reported as 100% (cell-free assay; competition with immobilised ligand; 1 µM).
C[C@H]1CCN(c2nccc(-c3cnn4ncccc34)n2)C1 gave a remaining binding of 79% (binding; 1 µM).
The remaining binding of O=C(c1ccc(Nc2nccc(-c3cc4ccccc4s3)n2)cc1)N1CCC(N2CCCC2)CC1 is reported as 0.8% (binding; competition with immobilised ligand; 1 µM).
CN(CCCC(F)(F)F)c1nccc(-c2cnn3ncccc23)n1 has a remaining binding of 98% (binding; 1 µM).
For COc1cc(-c2cn(C3CCc4c(F)cccc4N(CC(F)(F)F)C3=O)nn2)ccc1-n1cnc(C)c1 (centres unmarked), the remaining binding was 100% (cell-free assay; competition with immobilised ligand; 1 µM).
The remaining binding of Cc1cnc(Nc2ccc(C(=O)N3CCC(N4CCCC4)CC3)cc2)nc1-c1cc2ccccc2s1 is reported as 1.8% (binding; competition with immobilised ligand; 1 µM).
O=C(Nc1c[nH]nc1C(=O)NC1CCNCC1)c1cc(F)cc(F)c1 gave a remaining binding of 88% (binding; competition with immobilised ligand; 1 µM).
CCN1CCN(Cc2ccc(C(=O)Nc3ccc(C)c(Oc4ccc5c(c4)CC(=O)N5)c3)cc2C(F)(F)F)CC1 gave a remaining binding of 100% (binding; competition with immobilised ligand; 1 µM).
CN(c1nccc(-c2cnn3ncccc23)n1)C1CC1 has a remaining binding of 100% (binding; 1 µM).
O=C(N1CCS(=O)(=O)CC1)N1C[C@H](c2ccc(OC(F)(F)F)cc2)C[C@H](c2nc(C3CC3)no2)C1 gave a remaining binding of 100% (cell-free assay; competition with immobilised ligand; 1 µM).
For CN(C)c1nccc(-c2cnn3ncccc23)n1, the remaining binding was 100% (binding; 1 µM).
The remaining binding of COc1ncc2cc3ccccc3nc2c1C#N is reported as 84% (binding; competition with immobilised ligand; 5 µM).
